Reference: ChEMBL document CHEMBL2406950, “Replacement of a quinone by a 5-O-acetylhydroquinone abolishes the accidental necrosis inducing effect while preserving the apoptosis-inducing effect of renieramycin M on lung cancer cells” (J Nat Prod, 2013)
The source made the active and inactive calls. The rule behind the calls is not given here.

What was measured:
NCI-H23 [1] = test: Cytotoxicity against human H23 cells assessed as cell viability at 20 uM after 24 hrs by MTT assay; format: functional, cell-based
In short: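 H23 non-small-cell lung cancer cells (RPMI 1640, 5% FBS, 2 mM L-glutamine) plated at 1.5 × 10^5 cells/mL, grown 24 h at 37 °C, then exposed to compound 24 h at 37 °C. MTT 500 μg/mL added for 4 h; formazan dissolved in DMSO, absorbance read at 570 nm. Viability given as percent of untreated control; at least three replicate cultures.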

NCI-H23 [2] = test: Induction of intracellular ROS generation in human H23 cells at 20 uM after 6 hrs by DCFH2-DA staining based fluorescence assay; format: functional, cell-based
In short: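 H23 cells seeded 24 h at 37 °C, medium removed, then loaded with DCFH2-DA (10 μM final) in PBS for 30 min at 4 °C. Compound added at 20 μM and incubated 6 h at 37 °C. Fluorescence read on a microplate reader (excitation 480 nm, 530 nm band-pass). Triplicate samples, means ± SD.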

NCI-H23 [3] = test: Induction of apoptosis in human H23 cells at 20 uM after 24 hrs by Hoechst 33342/propidium iodide staining-based fluorescence microscopy; format: functional, cell-based
In short: (§1)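 H23 cells exposed to compound (0–20 μM range) for 24 h at 37 °C, then co-stained 30 min at 37 °C with 10 μM Hoechst 33342 and 10 μM PI. Scored by fluorescence microscopy: condensed or fragmented nuclei counted as apoptotic, PI-positive membrane-damaged cells counted as accidental necrotic. Results given as percentages; means ± SD of three independent experiments.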

[4] = Toxicity in human HK2 cells assessed as induction of accidental necrosis at 20 uM after 24 hrs by propidium iodide staining; format: cell-based; settings: hk-2, 24 h
In short: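 Normal human kidney HK-2 cells exposed to compound at 20 μM for 24 h. Accidental necrotic cells identified by propidium iodide staining and expressed as percentage.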

[5] = Toxicity in human H23 cells assessed as induction of accidental necrosis at 20 uM after 24 hrs by Hoechst 33342/propidium iodide staining-based fluorescence microscopy; format: cell-based; settings: nci-h23, 24 h; in short: as §1
NCI-H23 [6] = test: Induction of apoptosis in human H23 cells at 1 to 20 uM after 24 hrs by Hoechst 33342/propidium iodide staining-based fluorescence microscopy; format: functional; in short: as §1
NCI-H23 [7] = test: Induction of intracellular ROS generation in human H23 cells at 20 uM after 6 hrs by DCFH2-DA staining based fluorescence assay in presence of N-acetylcysteine; format: functional, cell-based
In short: (§2)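 Seeded cells (24 h) loaded 30 min at 4 °C with 10 μM DCFH2-DA in PBS, with or without 1 mM scavenger (NAC, or sodium pyruvate for H2O2). Then 20 μM compound was added and cells incubated 0−6 h at 37 °C. Fluorescence read at ex 480 nm / 530 nm band-pass. Triplicate samples.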

NCI-H23 [8] = test: Induction of intracellular hydroxyl radical generation in human H23 cells at 20 uM after 6 hrs by DCFH2-DA staining based fluorescence assay in presence of HPF; format: functional, cell-based
In short: (§3)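 Seeded cells loaded 30 min at 4 °C with 10 μM probe in PBS: HPF for hydroxyl radical, DHE for superoxide. Then 20 μM compound was added for 0−6 h at 37 °C. Plate fluorescence read at ex 490/515 nm (HPF) and ex 488/610 nm (DHE). Triplicate samples.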

NCI-H23 [9] = test: Induction of ROS generation in human H23 cells assessed as apoptotic cells at 20 uM after 24 hrs by Hoechst 33342/propidium iodide staining-based fluorescence microscopy in presence of N-acetylcysteine; format: functional, cell-based
In short: (§4)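 Cells plated 24 h, then incubated 1 h at 37 °C with or without 1 mM NAC before 20 μM compound for 24 h. Staining used 10 μM Hoechst 33342 plus 10 μM PI for 30 min at 37 °C. Condensed or fragmented nuclei were scored as apoptotic and PI-stained nuclei as accidental necrotic, by fluorescence microscopy.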

[10] = Induction of intracellular superoxide anion generation in human H23 cells at 20 uM after 6 hrs by DCFH2-DA staining based fluorescence assay in presence of dihydroethidium relative to control; format: cell-based; settings: nci-h23, 6 h; in short: as §3
NCI-H23 [11] = test: Induction of ROS generation in human H23 cells assessed as cell viability at 20 uM after 24 hrs by MTT assay in presence of N-acetylcysteine
[12] = Induction of accidental necrosis in human H23 cells assessed as loss of membrane integrity at 5 to 20 uM after 24 hrs by trypan blue exclusion assay; format: cell-based; settings: nci-h23, 24 h
In short: (§5)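 Attached cells exposed 24 h to 0−20 μM were collected into 3% FBS/PBS and fixed in absolute ethanol at −20 °C for 24 h. They were stained 40 min at 37 °C in PI buffer containing RNase A and Triton X-100. Sub-G0 fraction was taken from the flow cytometry DNA histogram. The same cells were stained with trypan blue and counted on an automated counter, with membrane-damaged cells scored as necrotic.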

NCI-H23 [13] = test: Induction of apoptosis in human H23 cells assessed as accumulation of sub-G0 fraction after 24 hrs by propidium iodide staining-based flow cytometry; format: functional, cell-based; in short: as §5
NCI-H23 [14] = test: Cytotoxicity against human H23 cells assessed as cell viability after 24 hrs by MTT assay; format: functional, cell-based
In short: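 H23 cells (1.5 × 10^5 cells/mL) grown 24 h at 37 °C in RPMI 1640, then exposed to 0−20 μM compound for 24 h at 37 °C. MTT (500 μg/mL) added for 4 h, formazan dissolved in DMSO, absorbance read at 570 nm. Viability expressed as percent of untreated control; at least three replicate cultures.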

NCI-H23 [15] = test: Induction of intracellular H2O2 generation in human H23 cells at 20 uM after 6 hrs by DCFH2-DA staining based fluorescence assay in presence of sodium pyruvate; format: functional, cell-based; in short: as §2
[16] = Induction of ROS generation in human H23 cells assessed as accidental necrotic cells at 20 uM after 24 hrs by Hoechst 33342/propidium iodide staining-based fluorescence microscopy in presence of N-acetylcysteine; format: cell-based; settings: nci-h23, 24 h; in short: as §4
[17] = Toxicity in human H23 cells assessed as induction of accidental necrosis at 1 to 20 uM after 24 hrs by Hoechst 33342/propidium iodide staining-based fluorescence microscopy; format: cell-based; settings: nci-h23, 24 h
In short: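 H23 cells exposed to 0−20 μM compound for 24 h at 37 °C, then stained 30 min at 37 °C with 10 μM Hoechst 33342 and 10 μM PI. PI-stained, membrane-damaged cells were scored as accidental necrotic under a fluorescence microscope.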

Row | Structure (SMILES) | Activity (NCI-H23 [1]) | Activity (NCI-H23 [2]) | Activity (NCI-H23 [3]) | Activity [4] | Activity [5] | Activity (NCI-H23 [6]) | Activity (NCI-H23 [7]) | Activity (NCI-H23 [8]) | Activity (NCI-H23 [9]) | Activity [10] | Activity (NCI-H23 [11]) | Activity [12] | Activity (NCI-H23 [13]) | Activity (NCI-H23 [14]) | Activity (NCI-H23 [15]) | Activity [16] | Activity [17]
1 | C/C=C(/C)C(=O)OC[C@H]1c2c(c(OC(C)=O)c(C)c(OC)c2OC(C)=O)C[C@H]2[C@H]3c4c(c(OC(C)=O)c(C)c(OC)c4OC(C)=O)C[C@@H]([C@H](C#N)N12)N3C | Active | inactive | inactive | Non-toxic | Non-toxic |  |  |  |  |  |  |  |  |  |  |  | 
2 | C/C=C(/C)C(=O)OC[C@H]1c2c(O)c(OC)c(C)c(OC(C)=O)c2C[C@H]2[C@H]3C4=C(C[C@@H]([C@H](C#N)N12)N3C)C(=O)C(C)=C(OC)C4=O |  | Active |  | Non-toxic |  | 46% | inactive | inactive | Active | Non-toxic | Active | 1% | Dose-dependent effect | Dose-dependent effect | inactive |  | 
3 | C/C=C(/C)C(=O)OC[C@H]1C2=C(C[C@H]3[C@H]4C5=C(C[C@@H]([C@H](C#N)N13)N4C)C(=O)C(C)=C(OC)C5=O)C(=O)C(C)=C(OC)C2=O [RENIERAMYCIN M] |  | Active |  | 60% |  | 51% | inactive | inactive | Active | Toxic | inactive | 10% | Dose-dependent effect | Dose-dependent effect | inactive | Non-toxic | 2.5%
